Measurements reported in ChEMBL document CHEMBL3611968, “Reengineered tricyclic anti-cancer agents” (Bioorg Med Chem, 2015).
Blank lines part the entries; values can stand above or below the molecule they belong to. Active and inactive are the calls of the source. No cut-off for these calls is given here.

How the values were obtained:
[1] = molecular target: Sodium-dependent dopamine transporter (Homo sapiens) (UniProt Q01959); conditions: 10 mM
[2] = molecular target: Sodium-dependent dopamine transporter (Homo sapiens) (UniProt Q01959); conditions: 1 mM
NCI-H1650 [3] = assay: Cell cycle arrest in human NCI-H1650 cells assessed as accumulation at sub-G1 phase at 1 to 40 uM by propidium iodide staining-based flow cytometric analysis; format: functional
[4] = molecular target: Sodium channel protein type 5 subunit alpha (Homo sapiens, UniProt Q14524); assay: Inhibition of Nav1.5 channel (unknown origin) expressed in HEK293 cells at […] by patch clamp assay; format: cell-based
Sequence of Sodium channel protein type 5 subunit alpha (Q14524 whole entry): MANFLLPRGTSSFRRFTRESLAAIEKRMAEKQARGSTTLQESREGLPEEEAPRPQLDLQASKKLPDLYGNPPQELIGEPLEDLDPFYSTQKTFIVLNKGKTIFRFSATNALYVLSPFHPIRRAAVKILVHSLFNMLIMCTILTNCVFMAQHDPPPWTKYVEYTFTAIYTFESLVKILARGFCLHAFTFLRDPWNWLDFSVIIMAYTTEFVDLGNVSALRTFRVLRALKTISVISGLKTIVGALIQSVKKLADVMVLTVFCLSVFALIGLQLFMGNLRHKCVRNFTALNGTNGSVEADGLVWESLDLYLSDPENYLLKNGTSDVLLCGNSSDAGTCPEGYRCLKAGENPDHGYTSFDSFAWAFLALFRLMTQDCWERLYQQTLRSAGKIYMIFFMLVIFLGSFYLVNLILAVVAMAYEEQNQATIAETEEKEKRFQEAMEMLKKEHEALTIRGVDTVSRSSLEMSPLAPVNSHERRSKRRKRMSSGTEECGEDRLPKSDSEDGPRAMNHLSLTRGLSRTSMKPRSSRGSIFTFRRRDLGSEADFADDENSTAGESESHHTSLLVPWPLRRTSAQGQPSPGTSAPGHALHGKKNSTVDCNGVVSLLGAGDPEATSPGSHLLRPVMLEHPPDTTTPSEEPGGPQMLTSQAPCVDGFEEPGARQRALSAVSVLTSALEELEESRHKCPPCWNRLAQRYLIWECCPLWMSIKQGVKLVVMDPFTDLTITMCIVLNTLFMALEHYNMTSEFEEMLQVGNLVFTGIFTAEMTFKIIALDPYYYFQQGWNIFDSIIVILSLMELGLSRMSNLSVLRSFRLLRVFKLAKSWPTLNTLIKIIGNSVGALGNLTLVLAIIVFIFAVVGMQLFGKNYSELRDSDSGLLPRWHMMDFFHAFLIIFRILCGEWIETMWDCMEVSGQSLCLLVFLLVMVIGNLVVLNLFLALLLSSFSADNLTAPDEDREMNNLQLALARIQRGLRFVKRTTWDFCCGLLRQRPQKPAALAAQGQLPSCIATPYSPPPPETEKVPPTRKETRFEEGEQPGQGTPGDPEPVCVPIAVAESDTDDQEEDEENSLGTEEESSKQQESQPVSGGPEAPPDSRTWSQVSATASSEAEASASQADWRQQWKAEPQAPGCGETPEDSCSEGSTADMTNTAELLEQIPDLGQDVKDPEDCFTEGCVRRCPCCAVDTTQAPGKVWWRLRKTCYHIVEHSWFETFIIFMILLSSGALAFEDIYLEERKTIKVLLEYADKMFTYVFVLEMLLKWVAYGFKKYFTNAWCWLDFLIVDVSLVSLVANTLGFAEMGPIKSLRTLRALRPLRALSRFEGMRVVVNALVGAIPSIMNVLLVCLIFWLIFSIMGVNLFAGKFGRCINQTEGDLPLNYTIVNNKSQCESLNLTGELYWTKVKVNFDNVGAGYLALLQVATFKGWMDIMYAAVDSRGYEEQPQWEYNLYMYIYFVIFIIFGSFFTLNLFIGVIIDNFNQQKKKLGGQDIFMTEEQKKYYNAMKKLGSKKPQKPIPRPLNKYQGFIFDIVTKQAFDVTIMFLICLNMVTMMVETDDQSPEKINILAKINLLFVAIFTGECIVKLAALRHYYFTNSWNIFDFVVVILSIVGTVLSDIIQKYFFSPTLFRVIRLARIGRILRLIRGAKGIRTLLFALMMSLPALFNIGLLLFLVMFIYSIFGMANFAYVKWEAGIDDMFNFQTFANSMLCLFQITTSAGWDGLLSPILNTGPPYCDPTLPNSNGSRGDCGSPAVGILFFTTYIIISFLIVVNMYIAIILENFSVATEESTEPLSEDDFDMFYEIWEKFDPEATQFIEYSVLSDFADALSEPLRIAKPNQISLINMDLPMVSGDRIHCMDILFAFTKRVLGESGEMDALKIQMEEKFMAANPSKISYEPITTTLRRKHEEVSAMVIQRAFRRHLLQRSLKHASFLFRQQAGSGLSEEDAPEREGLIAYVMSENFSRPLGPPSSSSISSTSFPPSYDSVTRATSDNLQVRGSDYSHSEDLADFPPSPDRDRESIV

NCI-H1650 [5] = assay: Cytotoxicity against human NCI-H1650 cells assessed as growth inhibition after 48 hrs by MTT assay; format: functional; conditions: NCI-H1650, 48 h
Outline: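 H1650 cells were exposed to drug for 48 h at five concentrations bracketing 1–40 μM in 10 μM steps, with MTT read-out. GI50 is given only where the data form a sigmoidal dose response.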

[6] = molecular target: Sodium-dependent noradrenaline transporter (Homo sapiens) (UniProt P23975); assay: Displacement of [3H]-nisoxetine from norepinephrine transporter (unknown origin) at 1 mM relative to control
Sequence of Sodium-dependent noradrenaline transporter (Homo sapiens) (P23975 whole entry): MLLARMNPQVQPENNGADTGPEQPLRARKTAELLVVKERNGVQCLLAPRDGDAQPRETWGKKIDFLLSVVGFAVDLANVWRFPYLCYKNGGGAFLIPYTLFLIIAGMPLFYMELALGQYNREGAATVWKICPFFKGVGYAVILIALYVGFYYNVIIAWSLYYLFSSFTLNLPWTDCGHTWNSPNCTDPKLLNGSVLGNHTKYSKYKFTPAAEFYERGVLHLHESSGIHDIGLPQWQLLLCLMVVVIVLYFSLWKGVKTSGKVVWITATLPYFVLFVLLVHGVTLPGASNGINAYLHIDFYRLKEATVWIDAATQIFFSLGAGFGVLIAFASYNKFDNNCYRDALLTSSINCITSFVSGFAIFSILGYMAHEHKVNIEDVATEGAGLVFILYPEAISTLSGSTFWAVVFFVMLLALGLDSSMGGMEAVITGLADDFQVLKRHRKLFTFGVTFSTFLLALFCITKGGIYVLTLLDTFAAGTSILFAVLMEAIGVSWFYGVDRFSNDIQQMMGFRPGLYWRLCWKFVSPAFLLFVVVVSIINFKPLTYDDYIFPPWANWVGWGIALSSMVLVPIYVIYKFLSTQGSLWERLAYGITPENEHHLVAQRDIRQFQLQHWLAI
Outline: (§1)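 Competitive antagonist radioligand binding at monoamine transporters. Serotonin transporter is labelled with [³H]imipramine and norepinephrine transporter with [³H]nisoxetine. The compound was tested at three concentrations, and binding is expressed as percent inhibition of specific radioligand binding. Each value is the mean of two independent determinations.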

[7] = molecular target: Sodium-dependent noradrenaline transporter (Homo sapiens) (UniProt P23975); assay: Displacement of [3H]-nisoxetine from norepinephrine transporter (unknown origin) at 10 mM relative to control
Outline: as §1

[8] = molecular target: Sodium-dependent noradrenaline transporter (Homo sapiens) (UniProt P23975); assay: Displacement of [3H]-nisoxetine from norepinephrine transporter (unknown origin) at 0.1 mM relative to control
Outline: as §1

Homo sapiens [9] = species: Homo sapiens; assay: Displacement of [3H]-D888 from L-type Ca2+ channel verapamil site (unknown origin) at […]
[10] = Tmax in mouse at 100 mg/kg, ip administered through DMSO; format: ADME, organism-based; conditions: in vivo
[11] = Cmax in mouse at 100 mg/kg, ip administered through DMA/solutol/water; format: ADME, organism-based; design: dose 100 mg/kg, route intraperitoneal; conditions: in vivo
Homo sapiens [12] = species: Homo sapiens; assay: Displacement of [3H]-diltiazem from L-type Ca2+ channel diltiazem site (unknown origin) at […]
[13] = AUClast in mouse at 1 mg/kg, iv; format: ADME, organism-based; conditions: in vivo
[14] = Clearance in mouse at 1 mg/kg, iv; format: ADME, organism-based; conditions: in vivo
[15] = AUCinfinity in mouse at 100 mg/kg, po; format: ADME, organism-based; design: dose 100 mg/kg, route oral, time infinity; conditions: in vivo
[16] = Cmax in mouse at 100 mg/kg, po; format: ADME, organism-based; design: dose 100 mg/kg, route oral; conditions: in vivo
[17] = AUCinfinity in mouse at 100 mg/kg, ip administered through DMA/solutol/water; format: ADME, organism-based; design: dose 100 mg/kg, route intraperitoneal, time infinity; conditions: in vivo
[18] = AUCinfinity in mouse at 1 mg/kg, iv; format: ADME, organism-based; design: dose 1 mg/kg, time infinity, route intravenous; conditions: in vivo
[19] = Cmax in mouse at 25 mg/kg, po; format: ADME, organism-based; design: dose 25 mg/kg, route oral; conditions: in vivo
[20] = Cmax in mouse at 100 mg/kg, ip administered through DMSO; format: ADME, organism-based; design: dose 100 mg/kg, route intraperitoneal; conditions: in vivo
[21] = molecular target: RAC-alpha serine/threonine-protein kinase (Homo sapiens) (UniProt P31749); assay: Inhibition of AKT phosphorylation in human NCI-H1650 cells at 20 to 40 uM after 12 hrs by Western blot analysis; format: cell-based
Sequence of RAC-alpha serine/threonine-protein kinase (Homo sapiens) (P31749 whole entry): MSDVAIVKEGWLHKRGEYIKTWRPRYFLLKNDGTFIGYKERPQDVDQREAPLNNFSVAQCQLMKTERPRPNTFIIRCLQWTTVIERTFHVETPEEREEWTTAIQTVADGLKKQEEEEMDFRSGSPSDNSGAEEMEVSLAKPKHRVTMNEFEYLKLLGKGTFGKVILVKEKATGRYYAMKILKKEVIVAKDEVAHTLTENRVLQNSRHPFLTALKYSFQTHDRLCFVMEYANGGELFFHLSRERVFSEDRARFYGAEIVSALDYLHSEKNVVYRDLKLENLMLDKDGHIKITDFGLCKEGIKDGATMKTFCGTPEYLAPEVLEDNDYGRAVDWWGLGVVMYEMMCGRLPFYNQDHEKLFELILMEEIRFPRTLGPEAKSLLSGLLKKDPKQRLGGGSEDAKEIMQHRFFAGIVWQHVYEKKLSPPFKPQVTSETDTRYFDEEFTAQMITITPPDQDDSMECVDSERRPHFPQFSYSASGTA

[22] = molecular target: Histamine H2 receptor (Homo sapiens) (UniProt P25021); assay: Displacement of [125I]-APT from histamine H2 receptor (unknown origin) at […]
Sequence of Histamine H2 receptor (Homo sapiens) (P25021 whole entry): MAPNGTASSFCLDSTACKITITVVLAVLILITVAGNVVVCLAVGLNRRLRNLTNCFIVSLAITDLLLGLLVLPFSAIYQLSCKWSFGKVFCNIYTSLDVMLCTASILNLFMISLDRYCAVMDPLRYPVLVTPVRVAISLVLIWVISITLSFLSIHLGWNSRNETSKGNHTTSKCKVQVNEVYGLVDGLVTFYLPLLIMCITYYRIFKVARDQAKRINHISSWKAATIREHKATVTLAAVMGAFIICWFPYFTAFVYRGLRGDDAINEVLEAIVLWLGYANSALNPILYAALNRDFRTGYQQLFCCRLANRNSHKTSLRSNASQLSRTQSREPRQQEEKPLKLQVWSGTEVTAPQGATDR

[23] = AUClast in mouse at 100 mg/kg, ip administered through DMA/solutol/water; format: ADME, organism-based; conditions: in vivo
[24] = Half life in mouse at 1 mg/kg, iv; format: ADME, organism-based; conditions: in vivo
[25] = Tmax in mouse at 100 mg/kg, ip administered through DMA/solutol/water; format: ADME, organism-based; conditions: in vivo
[26] = Bioavailability in mouse at 100 mg/kg, ip administered through DMSO; format: ADME, organism-based; conditions: in vivo
[27] = Bioavailability in mouse at 25 mg/kg, ip; format: ADME, organism-based; conditions: in vivo
[28] = molecular target: Voltage-gated inwardly rectifying potassium channel KCNH2 (Homo sapiens, UniProt Q12809); assay: Displacement of [3H]-astemizole from human ERG at […]
[29] = Oral bioavailability in mouse at 25 mg/kg; format: ADME, organism-based; conditions: in vivo
[30] = AUCinfinity in mouse at 25 mg/kg, po; format: ADME, organism-based; design: dose 25 mg/kg, route oral, time infinity; conditions: in vivo
Homo sapiens [31] = species: Homo sapiens; assay: Displacement of [125-I]-apamin from SKCa channel (unknown origin) at 0.1 to 10 mM
NCI-H1650 [32] = assay: Inhibition of ERK phosphorylation in human NCI-H1650 cells at 20 to 40 uM after 12 hrs by Western blot analysis; format: cell-based
[33] = Tmax in mouse at 25 mg/kg, ip; format: ADME, organism-based; conditions: in vivo
[34] = Tmax in mouse at 25 mg/kg, po; format: ADME, organism-based; conditions: in vivo
Homo sapiens [35] = species: Homo sapiens; assay: Displacement of [3H]-nitrendipine from L-type Ca2+ channel dihydropyridine site (unknown origin) at […]
[36] = Bioavailability in mouse at 100 mg/kg, ip administered through DMA/solutol/water; format: ADME, organism-based; conditions: in vivo
[37] = AUClast in mouse at 100 mg/kg, po; format: ADME, organism-based; conditions: in vivo
[38] = AUClast in mouse at 100 mg/kg, ip administered through DMSO; format: ADME, organism-based; conditions: in vivo
[39] = Volume of distribution at steady state in mouse at 1 mg/kg, iv; format: ADME, organism-based; conditions: in vivo, read-out: Vdss
[40] = tested on: Voltage-gated potassium channel; assay: Displacement of [125-I]-dendrotoxin from Kv channel (unknown origin) at 0.1 to 10 mM; format: protein assay; conditions: human
Homo sapiens [41] = species: Homo sapiens; assay: Displacement of [3H]-glibencamide from K (ATP) channel (unknown origin) at […]
[42] = Cmax in mouse at 25 mg/kg, ip; format: ADME, organism-based; design: dose 25 mg/kg, route intraperitoneal; conditions: in vivo
NCI-H1650 [43] = assay: Induction of apoptosis in human NCI-H1650 cells by Annexin V staining in presence of pan caspase inhibition Z-VAD; format: functional, cell-based
[44] = AUCinfinity in mouse at 25 mg/kg, ip; format: ADME, organism-based; design: dose 25 mg/kg, time infinity, route intraperitoneal; conditions: in vivo
[45] = Oral bioavailability in mouse at 100 mg/kg; format: ADME, organism-based; conditions: in vivo
[46] = molecular target: Histamine H1 receptor (Homo sapiens) (UniProt P35367); assay: Displacement of [3H]-pyrilamine from histamine H1 receptor (unknown origin) at […]
[47] = molecular target: Sodium-dependent serotonin transporter (Homo sapiens) (UniProt P31645); assay: Displacement of [3H]-imipramine from serotonin transporter (unknown origin) at 0.1 to 10 mM relative to control
Sequence of Sodium-dependent serotonin transporter (Homo sapiens) (P31645 whole entry, looked up): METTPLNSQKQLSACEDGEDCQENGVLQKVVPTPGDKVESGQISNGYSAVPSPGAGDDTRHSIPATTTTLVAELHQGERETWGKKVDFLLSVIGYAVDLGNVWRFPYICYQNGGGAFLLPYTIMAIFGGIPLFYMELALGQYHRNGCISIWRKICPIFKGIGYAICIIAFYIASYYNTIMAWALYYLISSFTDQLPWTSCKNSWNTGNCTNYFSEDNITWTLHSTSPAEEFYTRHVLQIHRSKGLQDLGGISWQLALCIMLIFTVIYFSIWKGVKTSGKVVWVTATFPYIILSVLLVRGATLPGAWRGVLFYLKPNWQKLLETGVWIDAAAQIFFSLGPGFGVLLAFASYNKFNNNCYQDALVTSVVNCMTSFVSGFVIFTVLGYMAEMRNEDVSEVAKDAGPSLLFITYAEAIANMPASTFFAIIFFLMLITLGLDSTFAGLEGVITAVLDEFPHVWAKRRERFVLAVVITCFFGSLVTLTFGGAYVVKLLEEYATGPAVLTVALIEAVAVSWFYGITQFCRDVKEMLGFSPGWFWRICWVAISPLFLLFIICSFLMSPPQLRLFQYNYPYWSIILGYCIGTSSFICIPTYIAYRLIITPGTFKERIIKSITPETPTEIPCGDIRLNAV
Outline: as §1

[48] = AUClast in mouse at 25 mg/kg, ip; format: ADME, organism-based; conditions: in vivo
NCI-H1650 [49] = assay: Induction of apoptosis in human NCI-H1650 cells by Annexin V staining; format: functional, cell-based
[50] = Tmax in mouse at 100 mg/kg, po; format: ADME, organism-based; conditions: in vivo
[51] = molecular target: T1, Muscarinic acetylcholine receptor M2 (Homo sapiens) (UniProt P08172); assay: Displacement of [3H]-AF-DX384 from muscarinic acetylcholine M2 receptor (unknown origin) at […]
T1 sequence (whole entry): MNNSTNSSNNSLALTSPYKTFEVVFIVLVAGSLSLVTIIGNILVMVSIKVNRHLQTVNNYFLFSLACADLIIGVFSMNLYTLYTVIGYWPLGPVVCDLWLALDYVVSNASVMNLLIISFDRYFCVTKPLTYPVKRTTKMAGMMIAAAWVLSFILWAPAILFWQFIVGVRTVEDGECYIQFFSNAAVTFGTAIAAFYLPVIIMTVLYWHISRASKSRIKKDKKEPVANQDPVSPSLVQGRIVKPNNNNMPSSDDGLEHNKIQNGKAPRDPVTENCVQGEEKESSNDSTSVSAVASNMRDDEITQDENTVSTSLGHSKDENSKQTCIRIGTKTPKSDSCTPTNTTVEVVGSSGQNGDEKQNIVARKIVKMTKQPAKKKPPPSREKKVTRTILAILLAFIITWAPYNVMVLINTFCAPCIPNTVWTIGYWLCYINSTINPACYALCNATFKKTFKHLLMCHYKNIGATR

[52] = AUCinfinity in mouse at 100 mg/kg, ip administered through DMSO; format: ADME, organism-based; design: dose 100 mg/kg, time infinity, route intraperitoneal; conditions: in vivo
[53] = molecular target: Sodium-dependent noradrenaline transporter (Homo sapiens) (UniProt P23975); assay: Displacement of [3H]-nisoxetine from norepinephrine transporter (unknown origin) at 1 to 10 mM
Outline: as §1

[54] = molecular target: Sodium-dependent dopamine transporter (Homo sapiens) (UniProt Q01959); assay: Displacement of [3H]-BTCP from dopamine transporter (unknown origin) at 1 to 10 mM
Outline: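 Dopamine transporter antagonist radioligand binding used [3H]BTCP, tested at 0.1, 1.0 and 10 mM, as percent inhibition. Each value is the average of two independent determinations.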

[55] = AUClast in mouse at 25 mg/kg, po; format: ADME, organism-based; conditions: in vivo
NCI-H1650 [56] = assay: Antitumor activity against human NCI-H1650 cells xenografted in BALB/c nu/nu mouse assessed as change in tumor volume at 100 mg/kg, ip administered every other day for 3 weeks (reference value: 3.46 +/- 0.95); format: functional
Outline: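 H1650 tumours were grown in mice. The 100 mg/kg treated group (n = 9) was compared with vehicle controls (n = 7) on mean fold change in tumour volume, using Student's t test.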

Sequence of Sodium-dependent dopamine transporter (Homo sapiens) (Q01959 whole entry): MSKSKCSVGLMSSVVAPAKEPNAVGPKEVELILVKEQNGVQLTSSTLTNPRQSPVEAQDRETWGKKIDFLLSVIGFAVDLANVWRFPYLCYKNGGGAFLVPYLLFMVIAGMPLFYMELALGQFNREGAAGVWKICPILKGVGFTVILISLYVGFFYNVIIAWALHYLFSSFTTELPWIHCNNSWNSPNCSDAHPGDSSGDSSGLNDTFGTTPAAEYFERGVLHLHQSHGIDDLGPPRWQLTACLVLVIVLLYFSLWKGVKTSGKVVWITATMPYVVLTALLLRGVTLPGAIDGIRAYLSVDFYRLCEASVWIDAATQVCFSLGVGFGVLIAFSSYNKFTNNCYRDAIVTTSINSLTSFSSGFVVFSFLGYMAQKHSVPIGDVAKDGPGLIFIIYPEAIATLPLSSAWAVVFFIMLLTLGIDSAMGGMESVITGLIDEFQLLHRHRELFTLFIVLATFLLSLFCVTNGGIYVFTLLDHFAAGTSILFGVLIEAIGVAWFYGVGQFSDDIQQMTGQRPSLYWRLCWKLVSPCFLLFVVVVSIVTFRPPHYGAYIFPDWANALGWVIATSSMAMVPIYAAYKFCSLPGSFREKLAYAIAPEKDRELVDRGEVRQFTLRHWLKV

inhibition [1]: 60%
inhibition [2]: 14%
inhibition [6]: 90%
inhibition [7]: 100%
inhibition [8]: 5%
Structure (SMILES): CN(C)CCCN1c2ccccc2CCc2ccc(Cl)cc21 [CLOMIPRAMINE]
Activity (NCI-H1650 [3]): Active
inhibition (INH) [4]: Active
GI50 (NCI-H1650 [5]): > 40 µM

Structure (SMILES): O=S(=O)(NCCCN1c2ccccc2CCc2ccc(Cl)cc21)c1ccc(OC(F)(F)F)cc1
inhibition (Homo sapiens [9]): inactive
Tmax [10]: 4 h
Cmax [11]: 2350 ng/mL
inhibition (Homo sapiens [12]): inactive
AUC(0-t) [13]: 375 ng·h/mL
clearance [14]: 42 mL/min/kg
AUC(0-inf) [15]: 7210 ng·h/mL
Cmax [16]: 1940 ng/mL
AUC(0-inf) [17]: 14100 ng·h/mL
AUC(0-inf) [18]: 399 ng·h/mL
Cmax [19]: 476 ng/mL
Cmax [20]: 3100 ng/mL
inhibition [21]: Active
inhibition [22]: inactive
AUC(0-t) [23]: 12800 ng·h/mL
half-life [24]: 0.61 h
Tmax [25]: 2 h
bioavailability [26]: 100%
bioavailability [27]: 38%
inhibition (INH) [28]: Not Active
bioavailability [29]: 15%
AUC(0-inf) [30]: 1430 ng·h/mL
inhibition (Homo sapiens [31]): inactive
inhibition (NCI-H1650 [32]): Active
Activity (NCI-H1650 [3]): Active
inhibition (INH) [4]: Not Active
Tmax [33]: 1 h
Tmax [34]: 1 h
inhibition (Homo sapiens [35]): inactive
bioavailability [36]: 34%
AUC(0-t) [37]: 6790 ng·h/mL
AUC(0-t) [38]: 38800 ng·h/mL
GI50 (NCI-H1650 [5]): 12.6 µM
Vd [39]: 1.31 L/kg
inhibition (INH) [40]: Not Active
inhibition (Homo sapiens [41]): inactive
Cmax [42]: 754 ng/mL
Activity (NCI-H1650 [43]): inactive
AUC(0-inf) [44]: 3680 ng·h/mL
bioavailability [45]: 18%
inhibition [46]: inactive
inhibition [47]: < 5%
AUC(0-t) [48]: 3570 ng·h/mL
Activity (NCI-H1650 [49]): Active
Tmax [50]: 2 h
inhibition [51]: inactive
AUC(0-inf) [52]: 40700 ng·h/mL
inhibition [53]: Active
inhibition [54]: Active
AUC(0-t) [55]: 1380 ng·h/mL
fold change (FC) (NCI-H1650 [56]): 1.49
